Tests used:
Assay type in all cases: functional
[1] = system: K562; test: Growth inhibition of human K562 cells incubated for 48 hrs by sulforhodamine B assay; conditions: K562, 48 h
Procedure, shortened: (§1)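 Cells were plated at 5,000–40,000 per well according to doubling time and preincubated 24 h at 37 °C in 5% CO2; time-zero plates were then TCA-fixed. Five concentrations (10-fold or ½-log dilutions, DMSO stock) were incubated 48 h. Cells were TCA-fixed, stained with 0.4% SRB and read at 515 nm. GI50 was taken where [(Ti−Tz)/(C−Tz)]×100 = 50.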

[2] = Growth inhibition of human SW620 cells incubated for 48 hrs by sulforhodamine B assay; conditions: SW-620, 48 h; procedure, shortened: as §1
[3] = system: SK-MEL-2; test: Growth inhibition of human SK-MEL-2 cells incubated for 48 hrs by sulforhodamine B assay; conditions: SK-MEL-2, 48 h; procedure, shortened: as §1
[4] = system: CCRF-CEM; test: Growth inhibition of human CCRF-CEM cells assessed as cell growth at 10^-7 M incubated for 48 hrs by sulforhodamine B assay; conditions: read-out: Activity
Procedure, shortened: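 Leukemia line in the five-dose format: five concentrations from 10-fold or ½-log serial dilutions. Plated at 5,000–40,000 cells per well, preincubated 24 h, then compound added for 48 h at 37 °C, 5% CO₂. Sulforhodamine B absorbance read at 515 nm. Growth is computed against time-zero (Tz) and control (C) readings; GI₅₀ is where [(Ti−Tz)/(C−Tz)]×100 = 50.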

[5] = Growth inhibition of human RXF393 cells assessed as cell growth at 10^-5 M incubated for 48 hrs by sulforhodamine B assay; conditions: RXF 393, 48 h, read-out: Activity
[6] = Growth inhibition of human MOLT4 cells assessed as cell growth at 10^-4 M incubated for 48 hrs by sulforhodamine B assay; conditions: MOLT-4, 48 h, read-out: Activity
[7] = system: M14; test: Growth inhibition of human M14 cells assessed as cell growth at 10^-7 M incubated for 48 hrs by sulforhodamine B assay; conditions: M14, 48 h, read-out: Activity
[8] = Growth inhibition of human OVCAR5 cells assessed as cell growth at 10^-4 M incubated for 48 hrs by sulforhodamine B assay; conditions: OVCAR-5, 48 h, read-out: Activity
[9] = system: SK-MEL-5; test: Growth inhibition of human SK-MEL-5 cells assessed as cell growth at 10 uM incubated for 48 hrs by sulforhodamine B assay; conditions: SK-MEL-5, 48 h, read-out: Activity
[10] = Growth inhibition of human OVCAR5 cells assessed as cell growth at 10 uM incubated for 48 hrs by sulforhodamine B assay; conditions: OVCAR-5, 48 h, read-out: Activity
[11] = system: ACHN; test: Growth inhibition of human ACHN cells assessed as cell growth at 10 uM incubated for 48 hrs by sulforhodamine B assay; conditions: read-out: Activity
Procedure, shortened: (§2)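 One-dose screen at 10 µM final. Cells are plated at 5,000–40,000 per well according to doubling time and preincubated 24 h at 37 °C, 5% CO₂. Compound (DMSO stock diluted in medium with 50 µg/ml gentamicin) is then added for 48 h. Growth percent is read by sulforhodamine B staining, absorbance at 515 nm.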

[12] = Growth inhibition of human TK10 cells assessed as cell growth at 10 uM incubated for 48 hrs by sulforhodamine B assay; conditions: TK-10, 48 h, read-out: Activity
[13] = system: SR; test: Growth inhibition of human SR cells assessed as cell growth at 10^-8 M incubated for 48 hrs by sulforhodamine B assay; conditions: read-out: Activity
[14] = system: NCI-H522; test: Growth inhibition of human NCI-H522 cells assessed as cell growth at 10^-6 M incubated for 48 hrs by sulforhodamine B assay; conditions: NCI-H522, 48 h, read-out: Activity
[15] = Growth inhibition of human HCT15 cells assessed as cell growth at 10^-6 M incubated for 48 hrs by sulforhodamine B assay; conditions: HCT-15, 48 h, read-out: Activity
Procedure, shortened: (§3)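 Cells seeded at 5,000–40,000/well according to doubling time and preincubated 24 h at 37 °C, 5% CO2. Time-zero plates were TCA-fixed. DMSO concentrate was diluted in medium with 50 µg/ml gentamicin to give five concentrations (10-fold or ½ log steps), then exposed 48 h. Cells were TCA-fixed, stained with 0.4% SRB and read at 515 nm. Percent growth was taken against time-zero and control; GI50, TGI and LC50 derived.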

[16] = Growth inhibition of human SW620 cells assessed as cell growth at 10^-6 M incubated for 48 hrs by sulforhodamine B assay; conditions: SW-620, 48 h, read-out: Activity
[17] = Growth inhibition of human SF295 cells assessed as cell growth at 10^-8 M incubated for 48 hrs by sulforhodamine B assay; conditions: SF-295, 48 h, read-out: Activity
[18] = Growth inhibition of human OVCAR4 cells assessed as cell growth at 10^-6 M incubated for 48 hrs by sulforhodamine B assay; conditions: OVCAR-4, 48 h, read-out: Activity
[19] = system: 786-0; test: Growth inhibition of human 786-0 cells assessed as cell growth at 10^-6 M incubated for 48 hrs by sulforhodamine B assay; conditions: 786-0, 48 h, read-out: Activity
Procedure, shortened: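 Five-dose assay: five concentrations from 10-fold or ½-log serial dilutions. Cells are plated at 5,000–40,000 per well according to doubling time, grown 24 h, then exposed 48 h at 37 °C, 5% CO₂. Fixed with cold 50% TCA (final addition) for 60 min at 4 °C and stained with 0.4% SRB in 1% acetic acid. Bound dye is solubilized in 10 mM Tris base and read at 515 nm. GI₅₀ is where [(Ti−Tz)/(C−Tz)]×100 = 50, with a time-zero plate as Tz.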

[20] = Growth inhibition of human DU145 cells assessed as cell growth at 10^-6 M incubated for 48 hrs by sulforhodamine B assay; conditions: DU-145, 48 h, read-out: Activity; procedure, shortened: as §3
[21] = system: K562; test: Growth inhibition of human K562 cells assessed as cell growth at 10 uM incubated for 48 hrs by sulforhodamine B assay; conditions: K562, 48 h, read-out: Activity
[22] = system: A549; test: Growth inhibition of human A549/ATCC cells assessed as cell growth at 10 uM incubated for 48 hrs by sulforhodamine B assay; conditions: A549, 48 h, read-out: Activity; procedure, shortened: as §2
[23] = Growth inhibition of human SW620 cells assessed as cell growth at 10 uM incubated for 48 hrs by sulforhodamine B assay; conditions: SW-620, 48 h, read-out: Activity
[24] = Growth inhibition of human SF268 cells assessed as cell growth at 10 uM incubated for 48 hrs by sulforhodamine B assay; conditions: SF-268, 48 h, read-out: Activity
[25] = Growth inhibition of human breast cancer cells incubated for 48 hrs by sulforhodamine B assay; conditions: Cancer cell lines; for CC50: read-out: LC50 (the source's name)
[26] = read-out: LC50 (the source's name)
[27] = read-out: pLC50 (the source's name) (converted)

## Clc1ccc(-c2nc(Nc3ccc(-c4nc5ccccc5[nH]4)cc3)nc(N3CCOCC3)n2)cc1
[1]; read-out: GI50
  GI50: 0.186 µM
[1]; read-out: TGI
  TGI: 0.391 µM
[1]; read-out: pGI50 (converted)
  GI50: 0.186 µM
[1]; read-out: pTGI (converted)
  TGI: 0.389 µM
[2]; read-out: GI50
  GI50: 0.186 µM
[2]; [26]
  CC50: 0.742 µM
[2]; read-out: TGI
  TGI: 0.372 µM
[2]; read-out: pGI50 (converted)
  GI50: 0.186 µM
[2]; [27]
  CC50: 0.741 µM
[2]; read-out: pTGI (converted)
  TGI: 0.372 µM
[3]; read-out: GI50
  GI50: 1.8 µM
[3]; read-out: TGI
  TGI: 3.37 µM
[3]; read-out: pGI50 (converted)
  GI50: 1.82 µM
[3]; read-out: pTGI (converted)
  TGI: 3.39 µM
[4]
  growth at 0.1 µM: 99%
[5]
  growth at 10 µM: -79%
[6]
  growth at 100 µM: -41%
[7]
  growth at 0.1 µM: 93%
[8]
  growth at 100 µM: -16%
[9]
  growth at 10 µM: -97.6%
[10]
  growth at 10 µM: -74.7%
[11]
  growth at 10 µM: -90.6%
[12]
  growth at 10 µM: -94.4%
[13]
  growth at 0.01 µM: 103%
[14]
  growth at 1 µM: 77%
[15]
  growth at 1 µM: -57%
[16]
  growth at 1 µM: -72%
[17]
  growth at 0.01 µM: 97%
[18]
  growth at 1 µM: 52%
[19]
  growth at 1 µM: -78%
[20]
  growth at 1 µM: 26%
[21]
  growth at 10 µM: -100%
[22]
  growth at 10 µM: -75.2%
[23]
  growth at 10 µM: -74.2%
[24]
  growth at 10 µM: -82.7%
[25]
  GI50: 0.62 µM
  TGI: 1.86 µM
  CC50: > 100 µM

## c1ccc2[nH]c(-c3ccc(Nc4nc(N5CCCCC5)nc(N5CCOCC5)n4)cc3)nc2c1
[1]; read-out: GI50
  GI50: 2.84 µM
[1]; [26]
  CC50: > 100 µM
[1]; read-out: pGI50 (converted)
  GI50: 2.82 µM
[1]; [27]
  CC50: > 100 µM
[2]; read-out: GI50
  GI50: 2.34 µM
[2]; [26]
  CC50: 74.7 µM
[2]; read-out: TGI
  TGI: 5.87 µM
[2]; read-out: pGI50 (converted)
  GI50: 2.34 µM
[2]; [27]
  CC50: 74.1 µM
[2]; read-out: pTGI (converted)
  TGI: 5.89 µM
[3]; read-out: GI50
  GI50: 2.34 µM
[3]; [26]
  CC50: 25.8 µM
[3]; read-out: TGI
  TGI: 5.36 µM
[3]; read-out: pGI50 (converted)
  GI50: 2.34 µM
[3]; [27]
  CC50: 25.7 µM
[3]; read-out: pTGI (converted)
  TGI: 5.37 µM
[4]
  growth at 0.1 µM: 96%
[5]
  growth at 10 µM: -43%
[6]
  growth at 100 µM: -34%
[7]
  growth at 0.1 µM: 95%
[8]
  growth at 100 µM: -18%
[9]
  growth at 10 µM: -90.8%
[10]
  growth at 10 µM: 73.9%
[11]
  growth at 10 µM: 22.9%
[12]
  growth at 10 µM: 58.8%
[13]
  growth at 0.01 µM: 95%
[14]
  growth at 1 µM: 94%
[15]
  growth at 1 µM: 87%
[16]
  growth at 1 µM: 96%
[17]
  growth at 0.01 µM: 94%
[18]
  growth at 1 µM: 93%
[19]
  growth at 1 µM: 79%
[20]
  growth at 1 µM: 96%
[21]
  growth at 10 µM: -6.74%
[22]
  growth at 10 µM: 13.9%
[23]
  growth at 10 µM: 5.3%
[24]
  growth at 10 µM: 33.8%
[25]
  GI50: 2.36 µM
  TGI: 6.72 µM
  CC50: 92.7 µM

Reference: ChEMBL document CHEMBL3808334, “Synthesis and in vitro evaluation of novel triazine analogues as anticancer agents and their interaction studies with bovine serum albumin” (Eur J Med Chem, 2016)
